Results published in PMC2174413 (Environmental Health Perspectives, 2007).

Experiments:
[1] = system: 3′-phosphoadenosine 5′-phosphosulfate synthase 1 (PAPSS1) mRNA; experiment: Real-time RT-PCR of PAPSS1 steady-state mRNA in treated TE 671 cells; format: cell-based, human; conditions: 24 hr, 0.005–0.5 μM, ΔΔCt method, HPRT1 internal standard
Outline: (§1)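 TE 671 cells were pre-grown 72 hr in phenol red–free DMEM, plated at 4 ×10⁴ cells/well in 10% dialyzed FCS medium, equilibrated 24 hr, and dosed 24 hr (DMSO carrier, quadruplicate per dose). Total RNA (1 μg) was reverse-transcribed with poly T primers for 60 min at 42°C. SYBR Green qPCR used 60°C annealing, 44 cycles and a melt curve, with samples in quadruplicate; mean ± SE.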

[2] = system: sulfite oxidase (SUOX) mRNA; experiment: Real-time RT-PCR of SUOX steady-state mRNA in treated TE 671 cells; format: cell-based, human; conditions: 24 hr, 0.005–0.5 μM, ΔΔCt method, HPRT1 internal standard
Outline: as §1

[3] = system: cysteine dioxygenase type I (CDO1) mRNA; experiment: Real-time RT-PCR of CDO1 steady-state mRNA in treated TE 671 cells; format: cell-based, human; conditions: 24 hr, 0.005–0.5 μM, ΔΔCt method, HPRT1 internal standard
Outline: as §1

[4] = target: T1, human DHEA sulfotransferase (SULT 2A1) (Homo sapiens, UniProt Q06520); experiment: Inhibition of sulfation of tritiated DHEA by SULT 2A1 in human liver cytosol; format: biochemical
T1 sequence (Q06520 1-285): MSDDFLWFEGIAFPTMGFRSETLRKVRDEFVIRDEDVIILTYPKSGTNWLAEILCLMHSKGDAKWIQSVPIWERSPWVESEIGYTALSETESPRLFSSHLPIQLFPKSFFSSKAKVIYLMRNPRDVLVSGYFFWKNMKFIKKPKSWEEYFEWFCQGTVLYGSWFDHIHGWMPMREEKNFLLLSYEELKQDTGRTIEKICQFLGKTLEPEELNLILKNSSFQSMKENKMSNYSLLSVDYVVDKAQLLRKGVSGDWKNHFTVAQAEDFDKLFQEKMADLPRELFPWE

[5] = system: SULT 2A1; conditions: read-out: Km of SULT 2A1 for DHEA; ref Chang et al. 2001; cited from earlier work

## Oc1ccc(Cl)cc1Cl [2,4-dichlorophenol]
[1]
  PAPSS1 mRNA expression level relative to undosed control: did not show significant decreases
[2]
  SUOX mRNA expression level relative to undosed control: did not show significant decreases
[3]
  CDO1 mRNA expression level relative to undosed control: did not show significant decreases

## Cc1cc(O)ccc1Cl [4-chloro-3-methylphenol]
[1]
  PAPSS1 mRNA expression level relative to undosed control: did not show significant decreases
[2]
  SUOX mRNA expression level relative to undosed control: did not show significant decreases
[3]
  CDO1 mRNA expression level relative to undosed control: did not show significant decreases

## CCCCCCCCCc1ccc(O)cc1 [4-n-Nonylphenol, 4-n-nonylphenol]
[1]
  PAPSS1 mRNA expression level relative to undosed control: very significant dose-dependent decrease
[4]
  Ki: 10.5 ± 0.6 µM

## CC(C)(C)CC(C)(C)c1ccc(O)cc1 [4-tert-Octylphenol, 4-tert-octylphenol]
[4]
  Ki: 2.8 ± 0.1 µM

## CC(C)(c1ccc(O)cc1)c1ccc(O)cc1 [Bisphenol A, bisphenol A]
[4]
  Ki: 16.3 ± 0.8 µM

## C[C@]12CC[C@H](O)CC1=CC[C@@H]1[C@@H]2CC[C@]2(C)C(=O)CC[C@@H]12 [DHEA, dehydroepiandrosterone]
[5]
  Km: ~2000 nM

## CCCCOC(=O)c1ccccc1C(=O)OCCCC [Dibutyl phthalate, dibutyl phthalate]
[4]
  Ki: 21.5 ± 1.4 µM

## CC(C)CCCCCCCOC(=O)c1ccccc1C(=O)OCCCCCCCC(C)C [Diisodecyl phthalate, diisodecyl phthalate]
[1]
  PAPSS1 mRNA expression level relative to undosed control: clear decreasing trend

## CCCCC(CC)COC(=O)c1ccccc1C(=O)OCC(CC)CCCC (stereo not drawn) [bis(2-ethylhexyl)phthalate]
[1]
  PAPSS1 mRNA expression level relative to undosed control: significant dose-dependent decreases
[2]
  SUOX mRNA expression level relative to undosed control: significant dose-dependent decreases

## bisphenol A dimethacrylate
[1]
  PAPSS1 mRNA expression level relative to undosed control: decreased in a dose-dependent manner
[2]
  SUOX mRNA expression level relative to undosed control: decreased in a dose-dependent manner
[3]
  CDO1 mRNA expression level relative to undosed control: did not affect
